From ChEMBL document CHEMBL1125226, “Antineoplastic activity of didemnin congeners: nordidemnin and modified chain analogues” (1991)

Assays:
Type in all cases: functional, Mus musculus
B16 [1] = assay: Antitumor activity against B16 melanoma from B6 D2 F1 female mice(T/C) was evaluated from the median survival time of treated mice (T) over that of control mice (C) at a dose of 0.03 mg/kg/day
Procedure, shortened: (§1)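 B6D2F1 female mice (C57BL/6 ♀ × DBA/2 ♂) implanted ip on day 0 with 0.5 mL of B16 tumor suspension (1 g homogenized in 9 mL 0.9% saline). Dosing ip on days 1, 5 and 9. Day-5 survivors give toxicity. Median survival of treated vs control mice gives T/C%, with ≥125% significant.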

B16 [2] = assay: Antitumor activity against B16 melanoma from B6 D2 F1 female mice(T/C) was evaluated from the median survival time of treated mice (T) over that of control mice (C) at a dose of 0.06 mg/kg/day; procedure, shortened: as §1
B16 [3] = assay: Antitumor activity against B16 melanoma from B6 D2 F1 female mice(T/C) was evaluated from the median survival time of treated mice (T) over that of control mice (C) at a dose of 1 mg/kg/day; procedure, shortened: as §1
B16 [4] = assay: Antitumor activity against B16 melanoma from B6 D2 F1 female mice as average weight change of animals between day 1 and day 5 after tumor implementation at a dose of 0.50 mg/kg/day (repeated ip injections, day 1-9); details: route intraperitoneal
Procedure, shortened: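 B6D2F1 female mice (C57BL/6 × DBA/2) were implanted ip on day 0 with 0.5 mL of B16 suspension (1 g tumor homogenized in 9 mL 0.9% saline). Ip treatment was given once daily, day 1 to day 9. Body weight was recorded on days 1 and 5 after implantation, and the mean change per group was reported.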

B16 [5] = assay: Antitumor activity against B16 melanoma from B6 D2 F1 female mice evaluated as average weight change of animals between day 1 and day 5 after tumor implementation at a dose of 0.03 mg/kg/day
Procedure, shortened: (§2)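 B16 melanoma in B6D2F1 female mice: 0.5 mL of tumor homogenate (1 g in 9 mL 0.9% saline) was given ip on day 0. Ip dosing was on days 1, 5 and 9. The readout was the average body weight change between day 1 and day 5 after tumor implantation.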

B16 [6] = assay: Antitumor activity against B16 melanoma from B6 D2 F1 female mice evaluated as the number of survivors on day 5 at a dose of 0.03 mg/kg/day; procedure, shortened: as §1
B16 [7] = assay: Antitumor activity against B16 melanoma from B6 D2 F1 female mice evaluated as average weight change of animals between day 1 and day 5 after tumor implementation at a dose of 0.50 mg/kg/day; procedure, shortened: as §2
B16 [8] = assay: Antitumor activity against B16 melanoma from B6 D2 F1 female mice as Median survival time of treated mice at a dose of 0.50 mg/kg/day (repeated ip injections, day 1-9); details: route intraperitoneal
Procedure, shortened: (§3)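 B16 melanoma homogenate (1 g tumor in 9 mL 0.9% saline), 0.5 mL implanted ip on day 0 in B6D2F1 female mice (C57BL/6 ♀ × DBA/2 ♂). Treatment ip once daily from day 1 to day 9. Toxicity scored as survivors on day 5. Median survival recorded and T/C computed as treated/control median survival, ≥125% significant.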

B16 [9] = assay: Antitumor activity against B16 melanoma from B6 D2 F1 female mice evaluated as Median survival time of treated mice at a dose of 0.03 mg/kg/day; procedure, shortened: as §1
B16 [10] = assay: Antitumor activity against B16 melanoma from B6 D2 F1 female mice evaluated as Median survival time of treated mice at a dose of 0.06 mg/kg/day; procedure, shortened: as §1
B16 [11] = assay: Antitumor activity against B16 melanoma from B6 D2 F1 female mice evaluated as Median survival time of treated mice at a dose of 0.50 mg/kg/day; procedure, shortened: as §1
L1210 [12] = assay: Antitumor activity against L1210 Lymphoid Leukemia from CDF1 female mice (T/C) as median survival time of treated mice (T) over that of control mice (C) at a dose of 0.50 mg/kg/day
Procedure, shortened: (§4)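 L1210 leukemia, 10⁵ cells ip on day 0 into CDF1 female mice (BALB/c ♀ × DBA/2 ♂). Drug in 2% methanol given ip on days 1, 5 and 9, 10 mice per group. Survivors and body weight recorded on days 1 and 5, with toxicity as survivors on day 5. Deaths followed for 30 days. T/C = treated/control median survival time, significant at ≥125%.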

L1210 [13] = assay: Antitumor activity against L1210 Lymphoid Leukemia from CDF1 female mice as average weight change of animals between day 1 and day 5 after tumor implementation at a dose of 0.50 mg/kg/day
Procedure, shortened: (§5)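 CDF1 female mice (BALB/c × DBA/2) received 10⁵ L1210 cells ip on day 0. Drug was dissolved in 2% methanol and given ip on days 1, 5 and 9, to 10 mice per group. Weights were taken on days 1 and 5, and the mean change was reported.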

L1210 [14] = assay: Antitumor activity against L1210 Lymphoid Leukemia from CDF1 female mice as average weight change of animals between day 1 and day 5 after tumor implementation at a dose of 1.0 mg/kg/day; procedure, shortened: as §5
L1210 [15] = assay: Antitumor activity against L1210 Lymphoid Leukemia from CDF1 female mice as Median survival time of treated mice at a dose of 1.0 mg/kg/day; procedure, shortened: as §4
L1210 [16] = assay: Antitumor activity against L1210 Lymphoid Leukemia from CDF1 female mice (T/C) as median survival time of treated mice (T) over that of control mice (C) at a dose of 1.0 mg/kg/day; procedure, shortened: as §4
P388 [17] = assay: Antitumor activity was evaluated from the median survival time of treated mice (T) over that of control mice (C) at a dose of 1 mg/kg/day
P388 [18] = assay: Antitumor activity against P388 Leukemia from CDF1 female mice evaluated as the number of survivors on day 5 at a dose of 0.75 mg/kg/day
Procedure, shortened: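 CDF1 female mice (BALB/c × DBA/2) inoculated ip with 10⁶ P388 cells on day 0. Drug given ip in 2% methanol on days 1, 5 and 9. Ten mice per dose group, with a larger control group. Body weight and survival were recorded on days 1 and 5, with toxicity taken as survivors on day 5. Mortality was followed for 30 days to give median survival time.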

P388 [19] = assay: Average weight change of animals between day 1 and day 5 after tumor implementation at a dose of 0.03 mg/kg/day
Procedure, shortened: (§6)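 P388 leukemia: CDF1 female mice were inoculated ip with 10⁶ cells on day 0. Treatment in 2% methanol was given ip on days 1, 5 and 9, with 10 mice per group and a larger control group. Body weight was recorded on days 1 and 5 post-implant, and the average change was reported.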

P388 [20] = assay: Average weight change of animals between day 1 and day 5 after tumor implementation at a dose of 0.06 mg/kg/day; procedure, shortened: as §6
P388 [21] = assay: Average weight change of animals between day 1 and day 5 after tumor implementation at a dose of 0.12 mg/kg/day; procedure, shortened: as §6
P388 [22] = assay: Antitumor activity (T/C) was evaluated from the median survival time of treated mice (T) over that of control mice (C) at a dose of 0.12 mg/kg/day
Procedure, shortened: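 CDF1 female mice (BALB/c ♀ × DBA/2 ♂) given 10⁶ P388 cells ip on day 0. Drug in 2% methanol given ip on days 1, 5 and 9, 10 mice per group and more controls. Toxicity is survivors on day 5, with weight change between days 1 and 5. Mortality followed 30 days. T/C% is treated over control median survival (NCI method), significant at ≥125%.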

B16 [23] = assay: Antitumor activity against B16 melanoma from B6 D2 F1 female mice as Median survival time of treated mice at a dose of 0.03 mg/kg/day (repeated ip injections, day 1-9); details: route intraperitoneal; procedure, shortened: as §3

`COc1ccc(C[C@H]2C(=O)O[C@H](C)[C@H](NC(=O)[C@@H](CC(C)C)N(C)C(=O)C3CCCN3C(=O)[C@@H](C)O)C(=O)NC(C(C)C)[C@H](O)CC(=O)O[C@@H](C(C)C)C(=O)[C@H](C)C(=O)N[C@@H](CC(C)C)C(=O)N3CCC[C@H]3C(=O)N2C)cc1` (stereo partly drawn) [NORDIDEMNIN] was tested, and the T/C (B16 [1]) was 101%, the T/C (B16 [2]) was 116% and the T/C (B16 [3]) was 154%. The Body weight change (B16 [4]) was -2.3 g, the Body weight change (B16 [5]) was 0 g and the Toxicity (B16 [6]) was 1. For the same compound, the Body weight change (B16 [7]) was -0.9 g, the “median survival time, days” value (B16 [8]) was 9.9 and the “median survival time, days” value (B16 [9]) was 19.3. For the same compound, the “median survival time, days” value (B16 [10]) was 22, the “median survival time, days” value (B16 [11]) was 28 and the T/C (L1210 [12]) was 117%. The Body weight change (L1210 [13]) was -0.9 g, the Body weight change (L1210 [14]) was -0.5 g and the “median survival time, days” value (L1210 [15]) was 11.2. For the same compound, the T/C (L1210 [16]) was 123%, the T/C (P388 [17]) was 180% and the Toxicity (P388 [18]) was 1. It also gave a Body weight change (P388 [19]) of 0 g, a Body weight change (P388 [20]) of 0.2 g and a Body weight change (P388 [21]) of -0.7 g. The T/C (P388 [22]) was 133% and the “median survival time, days” value (B16 [23]) was 26.5.
